Experimental data pooled from the literature.
Each line is one published result; the experiments were not run side by side.
Matrix: plasma

SMILES | system | conditions | AUC(0-t)
CCNCCCNC/C=C\CNCCCNCC | human | intravenous, 150 mg, patients, infusion | 473 ng·h/mL
C[C@@H](Oc1ccc(S(C)(=O)=O)cc1C(=O)N1C[C@@H]2C[C@]2(c2cc(C(F)(F)F)on2)C1)C(F)(F)F | human | oral, 25 mg, fed, tablet | 11 µM·h
CC(=O)Oc1ccccc1C(=O)O | human | oral, 650 mg, healthy volunteers | 2630 ng·h/mL
CC(C)(O)c1ccccc1-c1ccc2[nH]c(/C=C/c3ccc(C(F)(F)F)cc3)nc2c1 | male human | oral, 120 mg, single dose, fasted, healthy volunteers | 13100 ng·h/mL
COc1ccc(-n2nc(C(N)=O)c3c2C(=O)N(c2ccc(N4CCCCC4=O)cc2)CC3)cc1 | human | oral, 10 mg, single dose, healthy volunteers | 2480 ng·h/mL
Oc1cc(O)c2c(c1)O[C@@H](c1ccc(O)c(O)c1)[C@@H](O)C2 | human | oral, 10 mg, single dose | 4.6 ng·h/mL
COc1cc2c(cc1OC)CN(CCc1ccc(NC(=O)c3cc(OC)c(OC)cc3NC(=O)c3cnc4ccccc4c3)cc1)CC2 | human | intravenous, 1 mg/kg, patients | 5.4 µM·h
OC[C@H]1O[C@@H](c2ccc(Cl)c(Cc3ccc(O[C@H]4CCOC4)cc3)c2)[C@H](O)[C@@H](O)[C@@H]1O | human | oral, 100 mg, single dose | 20 µM·h
CO[C@H]1CC[C@H](N2C(=O)CNc3ncc(-c4ccc(C(C)(C)O)nc4)nc32)CC1 | human | oral, 30 mg, multiple doses, patients | 1440 ng·h/mL
CC(C)n1cc(C#N)c2cc(-n3cc(C(=O)O)cn3)ccc21 | human | oral, 25 mg, single dose, fasted, healthy volunteers | 5010 ng·h/mL
Cc1nc(NC(=O)N2CCC[C@H]2C(N)=O)sc1-c1ccnc(C(C)(C)C(F)(F)F)c1 | human | oral, 270 mg, patients | 25300 ng·h/mL
C[C@@H](Nc1cc(F)cc(F)c1)c1cc(C(=O)N(C)C)cc2c(=O)cc(N3CCOCC3)oc12 | human | oral, 360 mg, single dose, patients | 8350 ng·h/mL
FC(F)(F)c1ccc(CNc2ccc(Cc3c[nH]c4ncc(Cl)cc34)cn2)cn1 | human | oral, 1600 mg, multiple doses, patients | 28700 ng·h/mL
C#Cc1cccc(Nc2ncnc3cc(OCCOC)c(OCCOC)cc23)c1 | human | oral, 50 mg, patients | 12.5 µM·h
COc1cc(N2CCC(N3CCN(C)CC3)CC2)ccc1Nc1ncnc(Nc2ccccc2S(=O)(=O)C(C)C)n1 | human | oral, 50 mg, multiple doses, patients | 4640 ng·h/mL
COC(=O)N[C@@H](C)CNc1nccc(-c2cn(C(C)C)nc2-c2cc(Cl)cc(NS(C)(=O)=O)c2F)n1 | human | oral, 50 mg, single dose | 1900 ng·h/mL
CCO[C@H]1CCN(Cc2c(OC)cc(C)c3[nH]ccc23)[C@H](c2ccc(C(=O)O)cc2)C1 | human | oral, 100 mg, multiple doses, twice daily, patients | 11900 ng·h/mL
CO[C@@H]1[C@H](OC(=O)N2CC(CCN3CCOCC3)C2)CC[C@]2(CO2)[C@H]1[C@@]1(C)O[C@@H]1CC=C(C)C | human | subcutaneous, 2.4 mg, single dose, healthy volunteers | 8.07 ng·h/mL
Nc1cc(C(F)(F)F)c(-c2cc(N3CCOCC3)nc(N3CCOCC3)n2)cn1 | human | oral, 100 mg/day, patients | 8800 ng·h/mL
CNC(=O)c1ccccc1Sc1ccc2c(/C=C/c3ccccn3)n[nH]c2c1 | human | oral, 5 mg, single dose, fasted, healthy volunteers | 194 ng·h/mL
COc1ccc([C@@H]2CN(C(=O)[C@@H](O)CO)C[C@@]2(C)[C@@H](C)O)cc1OC1CN(c2ccc(C)cn2)C1 | human | oral, 5 mg, single dose, healthy volunteers | 1590 ng·h/mL
C[C@@]1(c2cc(NC(=O)c3ccc(C#N)cn3)ccc2F)C=CSC(N)=N1 | human | oral, 150 mg, single dose | 14300 ng·h/mL
O=C(/C=C/c1cccc(S(=O)(=O)Nc2ccccc2)c1)NO | human | intravenous, 1800 mg/m², patients | 54700 ng·h/mL
CCCCC1=NC2(CCCC2)C(=O)N1Cc1ccc(-c2ccccc2S(=O)(=O)Nc2noc(C)c2C)c(COCC)c1 | human | oral, 800 mg, single dose, fed, healthy volunteers, tablet | 169000 ng·h/mL
NS(=O)(=O)c1ccc(NC(=O)Nc2ccc(F)cc2)cc1 | human | oral, 2000 mg, multiple doses, once daily | 180000 ng·h/mL
C[C@@H]1COCCN1c1cc(C2([S@](C)(=N)=O)CC2)nc(-c2cc[nH]c3nccc2-3)n1 | human | oral, 20 mg, single dose, patients | 6770 ng·h/mL
COCCOc1cnc2ccn([C@H](C)c3nnc4c(F)cc(-c5cnn(C)c5)cn34)c(=O)c2c1 | human | oral, 200 mg, multiple doses, once daily, patients | 36900 ng·h/mL
